Sampled rows, rich in hits. Any-hit rate of the full collection: about 1.6%.
C8 TRAIL sens: caspase-8 TRAIL sensitization; inhibition (viability loss, TRAIL sensitization), % at 10 µM; NB7+C8 cells + TRAIL, ATPlite viability luminescence; AID 624354; 1% of 360,000 active;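 active = compounds causing at least 50% loss of cell viability in the single-dose screen, relative to plate controls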
Platelet DG rel: platelet dense granule release activity; inhibition, %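 (compounds screened at 7.5 µM in platelet-rich plasma)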; 0.22% of 300,000 active; human platelet-rich plasma, SFLLRN dense granule ATP release, luminescence; AID 1663;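 active = mean replicate score, as percent of positive control, at or above 50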
PPC-1+TRAIL kill: kills PPC-1 cancer cells in the presence of TRAIL. PPC-1 cells + TRAIL, ATPLite viability luminescence. cell killing (% activity), % at 4 µM or 5 µM. 0.41% of 220,000 active;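 active = cell killing above 50% in the first pass at 4 µM, then a duplicate retest at 5 µM averaging 50% or more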;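 note: plate controls were cells with TRAIL plus DMSO for no effect and medium-only wells lacking cells for full effect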
FLuc act counter: affects firefly luciferase, flagging false hits in luciferase stimulation screens; ATPlite luciferase biochemical, luminescence, 10 min; 0 = ATP-free wells, 1 = DMSO control; activation factor at 10 µM; 200,000 tested, under 10 active; AID 1027;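 active = luciferase activation factor, scaled between plate controls, of at least 2 with compound at 10 µM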
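Material: Luciferase/luciferin reagent mix | Doses: Test compounds dosed from 2 mM stocks in 100% DMSO | Timing: 10 min incubation after luciferase reagent addition, room temperature | Measured by: Luminescence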
FLuc inhib CS: Photinus pyralis luciferase inhibition counter-screen; P08659; inhibition, % at 10 µM; AID 1006; 1.5% of 200,000 active; ATPLite firefly luciferase biochemical luminescence, 10 min;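 active = inhibition above about 50% when tested at 10 µM, limit read from the data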
Numbers without * were called inactive; ? = inconclusive; · = no result given.

SMILES	C8 TRAIL sens	Platelet DG rel	PPC-1+TRAIL kill	FLuc act counter	FLuc inhib CS
O=C1NC[C@H](CCCCN2C[C@H](Cc3ccccc3)N(Cc3ccccc3)C(=O)C2=O)N(CCc2ccccc2)C1=O	1	·	·	·	·
N#Cc1c(/N=C/c2cccs2)sc2c1CCC2	10	8	21	0.4	62*
C#CCN(C[C@@H]1[C@@H](OC(=O)NCc2ccccc2F)[C@@H](OC(=O)NCc2ccccc2F)Cn2c(=O)ccc(=O)n21)S(=O)(=O)c1ccc(C)cc1	81*	·	·	·	·
CNC(=O)c1c(NC(=O)C2=COCCO2)sc2c1CCC(C)C2 (stereo not drawn)	-1	-19	·	·	·
Cc1ccc(N=Nc2c(O)c3ccccc3[nH]c2=O)c(S(=O)(=O)N(C)C)c1	·	·	55*	·	·
CCCOc1cccc(C(=O)Nc2ccc3c(c2)OCCO3)c1	52*	3	·	·	·
O=C(NCCc1csc(-c2cccnc2)n1)c1cccs1	-6	?	·	1	2
CCOC(=O)C1CCN(C=Nc2cc(C)on2)CC1	-9	57*	28	1.1	-11
COc1ccc2nc(NC(=O)CSc3nnc(-c4ccoc4C)n3C)sc2c1	13	-2	24	0.4	60*
Cc1ccc(S(=O)(=O)N2C3CCCCC3O[C@H]2CC(=O)c2cccs2)cc1 (stereo partly drawn)	4	·	·	·	·
O=C(COC(=O)c1ccccc1[N+](=O)[O-])c1ccc(C2CCCCC2)cc1	4	3	25	0.2	80*
Cc1ccc(NC(=O)Nc2nnc([C@H]3C[C@H](O)[C@@H](CO)O3)s2)cc1	-1	·	·	·	·
C=C1CC2(CC(c3ccccc3)OC(c3ccccc3)C2)OC1=O (stereo not drawn)	64*	·	·	·	·
COc1ccc(/C=C/C(=O)c2ccc(O)cc2)cc1	0	11	21	0.2	75*
COC(=O)C1(C(=O)OC)C/C=C\CN(S(=O)(=O)c2ccccc2[N+](=O)[O-])CC1	-6	·	·	·	·
COc1cc(C=O)ccc1OCc1ccncc1	-1	-1	·	·	·
CCCCn1c(/N=C/c2ccc3c(c2)OCO3)nc2ccccc21	7	16	2	0.7	28
CCN(Cc1ccccc1)c1ccc(/C=N/N2CCOCC2)cc1	6	13	12	1	2
Cc1ccc(-c2csc(C(O)c3ccccc3)n2)cc1C (stereo not drawn)	12	·	·	·	·
O=C(NC1CCCCC1)C(c1ccncc1)n1c(=O)c(-c2cc3ccccc3[nH]2)nc2ccccc21 (stereo not drawn)	-14	·	·	·	·
CC1(C(=O)N2Cc3ccccc3C2)CCN1C(=O)Cc1ccccc1 (stereo not drawn)	-8	·	·	·	·
FC(F)(F)c1cc(CCN2CCNC[C@@H]2CC2CCCCC2)cc(C(F)(F)F)c1	67*	·	·	·	·
O=C(Nc1ccon1)c1ccc(OC2CCCC2)cc1	27	-14	20	0.4	59*
Cc1ccc(-c2cnc3c(Cl)c(C)nn3c2)cc1	44	25	22	0.4	58*
O=C(COc1ccccc1)Nc1cc(Cl)ccc1Cl	9	4	·	·	·
SMILES	C8 TRAIL sens	Platelet DG rel	PPC-1+TRAIL kill	FLuc act counter	FLuc inhib CS
CCOc1cccc(-c2c(C(=O)N/N=C/c3ccc(C)s3)nnn2-c2nonc2N)c1	-20	65*	·	·	·
Cc1cccc(NS(=O)(=O)c2cc(C(=O)OCC(=O)Nc3cc(C)on3)ccc2C)c1	8	3	-10	1	-4
C=CCOc1cccc(/C=C/c2nc3ccccc3c(=O)[nH]2)c1	57*	5	·	·	·
O=C(c1cc(C2CCCCN2S(=O)(=O)c2ccc(F)cc2F)on1)N1CCOCC1 (stereo not drawn)	-21	·	·	·	·
C[C@H](CO)N1C[C@H](C)[C@H](CN(C)Cc2ccncc2)Oc2ncc(Br)cc2C1=O	-14	·	·	·	·
NC(=S)NN=C1c2cc(OCCN3CCOCC3)ccc2-c2ccc(OCCN3CCOCC3)cc21	84*	0	·	·	·
O=Cc1nccc2ccccc12	10	·	·	·	·
O=C(N/N=C/c1sc(=O)n(-c2ccccc2)c1Cl)c1ccccc1	41	12	30	0.3	67*
O=S1(=O)N[C@@H](Cc2ccccc2)COc2ccc(Cl)cc21	-17	·	·	·	·
CCOC(=O)C1=C(C)OC(=Cc2ccc(OC)cc2)C1=O	70*	·	·	·	·
COc1ccccc1CNC(=O)COc1cc(O)c2c(c1)OC(C)(C)CC2=O	1	·	·	·	·
CC(=O)c1cccc(NC(=O)c2ccc(OC3CSC3)cc2)c1	5	-1	·	0.8	23
